Published values pooled from the literature.
Lines come from different studies, so protocols differ.
Target: AP2-associated protein kinase 1 (AAK1, Homo sapiens, UniProt Q2M2I8)

Structure (SMILES) | effect on | technique | concentration | remaining binding [%]
CC1CCCN1c1nccc(-c2cnn3ncccc23)n1 (stereo not shown) | binding |  | 1 µM | 100
COc1ncc2cc3ccccc3nc2c1C#N | cell-free assay | competition with immobilised ligand | 5 µM | 96
Cc1cnc(Nc2ccc(C(=O)N3CCC(N4CCCC4)CC3)cc2)nc1-c1cc2ccccc2s1 | binding | competition with immobilised ligand | 1 µM | 22
O=C(NCC1CCOCC1)c1n[nH]cc1NC(=O)c1c(F)cccc1F | binding | competition with immobilised ligand | 1 µM | 86
COc1cnc(Nc2cccc(S(N)(=O)=O)c2)nc1N1CCN(c2ccccc2)C(=O)C1 | binding | competition with immobilised ligand | 1 µM | 84
CN(CCCC(F)(F)F)c1nccc(-c2cnn3ncccc23)n1 | binding |  | 1 µM | 100
CCc1ccccc1C(=O)Nc1n[nH]c2c(C)c(F)c(C3C(C#N)=C(C)N(C)C(C)=C3C#N)cc12 | binding |  | 1 µM | 81
O=C(c1ccc(Nc2nccc(-c3cc4ccccc4s3)n2)cc1)N1CCC(N2CCCC2)CC1 | binding | competition with immobilised ligand | 1 µM | 21
C[C@@H](c1ccc(-n2cnc3c(N)ncnc32)cc1)N1CCc2nn(C)c(Cc3ccccc3)c2C1=O | binding | competition with immobilised ligand | 0.1 µM | 98
CCCCN(CCCC)C(=O)CN1C[C@H](c2cc(OC)c3c(c2)OCO3)[C@@H](C(=O)O)[C@@H]1CC(C)(C)CCC | binding |  | 1 µM | 100
N[C@H]1CCN(c2nccc(-c3cnn4ncccc34)n2)C1 | binding |  | 1 µM | 91
O=C(c1ccc(Nc2ncc(Cl)c(-c3cc4ccccc4s3)n2)cc1)N1CCC(N2CCCC2)CC1 | binding | competition with immobilised ligand | 1 µM | 29
O=C(O)c1cc(-c2ccc(C3CCNCC3)cc2)c2ccc(-c3ccc(C(F)(F)F)cc3)cc2c1 | binding |  | 1 µM | 100
CN(C)c1nccc(-c2cnc3ncccn23)n1 | binding |  | 1 µM | 88
CC(=O)C1=C(C)N(c2cccc(C(F)(F)F)c2)C(=O)N[C@@H]1c1ccc(C#N)nc1 | binding |  | 1 µM | 100
Nc1ncc2c(n1)-c1c([nH]c3ccc(C#CC4CC4)cc13)CCCC2 | binding | competition with immobilised ligand | 1 µM | 92
CN(C)c1nccc(-c2cnn3ncccc23)n1 | binding |  | 1 µM | 75
O=C(NCc1ncc(C(F)(F)F)cc1Cl)c1ccc2c(c1)C1(CCS(=O)(=O)CC1)[C@@H](C1CC1)N2S(=O)(=O)c1ccc(F)cc1 | binding |  | 1 µM | 100
C[C@H]1CCN(c2nccc(-c3cnn4ncccc34)n2)C1 | binding |  | 1 µM | 64
CC(=O)N1CCC(c2ccc(C(=O)NC(=N)N)cc2C(F)(F)F)CC1 | binding |  | 1 µM | 100
c1cnn2ncc(-c3ccnc(N4CCC45COC5)n3)c2c1 | binding |  | 1 µM | 76
CN(c1ccnc(CNc2nc(Nc3ccc4c(c3)CC(=O)N4)ncc2C(F)(F)F)n1)S(C)(=O)=O | binding |  | 1 µM | 27
